Test results: ChEMBL document CHEMBL1125882, “The agonist pharmacophore of the benzodiazepine receptor. Synthesis of a selective anticonvulsant/anxiolytic” (J Med Chem, 1991)

Assays:
[1] = target: GABA-A receptor; anion channel; assay: Effect on [3H]flunitrazepam binding to Benzodiazepine receptor; format: protein-complex assay, Rattus norvegicus
[2] = system: Mus musculus; assay: Number of mice impaired to that of number of mice tested at 10 mg/kg; 0/10; format: functional
[3] = system: Mus musculus; assay: Number of mice impaired to that of number of mice tested at 20 mg/kg; 0/10; format: functional
[4] = system: Mus musculus; assay: Tested for inhibition of pentylenetetrazole (PTZ = 80 mg/kg (ip)) induced seizures in mice at a dose of 0.5-40 mg/kg i.p.; format: functional; conditions: route intraperitoneal
In short: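 Mice pretreated ip with drug (0.5-40 mg/kg); 15 min later pentylenetetrazole 80 mg/kg ip. Tonic and/or clonic seizures were scored over the next 15 min. 5-14 mice per dose point; ED50 taken from the dose-response curve.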

[5] = system: Mus musculus; assay: Effects on Diazepam-Induced Myorelaxation in mice was determined at 10 mg/kg; format: functional
[6] = system: Mus musculus; assay: Effects on Diazepam-Induced Myorelaxation in mice was determined at 20 mg/kg; format: functional
[7] = system: Mus musculus; assay: Effects on Diazepam-Induced Myorelaxation in mice was determined when administered along with compound 1 at 10 mg/kg; format: functional
[8] = system: Mus musculus; assay: Effects on Diazepam-Induced Myorelaxation in mice was determined when administered along with compound 1 at 20 mg/kg; format: functional
[9] = organism: Mus musculus; assay: Effects on Diazepam-Induced Myorelaxation in mice was determined; format: functional

CCCOc1ccc2[nH]c3cnc(C(=O)OCC)c(COC)c3c2c1
IC50 [1]: 8 nM
Activity [2]: 0
Activity [3]: 0
ED50 [4]: 1.6 mg/kg
Impaired [5]: 0%
Impaired [6]: 0%

CN1C(=O)CN=C(c2ccccc2)c2cc(Cl)ccc21 [DIAZEPAM]
Impaired [7]: 50%
Impaired [8]: 0%
Impaired [9]: 100%
